Laboratory results published in ChEMBL document CHEMBL3779824, “Design and synthesis of novel chalcones as potent selective monoamine oxidase-B inhibitors” (Eur J Med Chem, 2016).

Assays:
[1] = target: T1, Amine oxidase [flavin-containing] B (Homo sapiens, UniProt P27338); assay: Competitive inhibition of human MAOB overexpressed in Pichia pastoris using MMTP as substrate preincubated for 5 mins followed by substrate addition by UV/vis spectrophotometric analysis
T1 sequence (P27338 whole entry): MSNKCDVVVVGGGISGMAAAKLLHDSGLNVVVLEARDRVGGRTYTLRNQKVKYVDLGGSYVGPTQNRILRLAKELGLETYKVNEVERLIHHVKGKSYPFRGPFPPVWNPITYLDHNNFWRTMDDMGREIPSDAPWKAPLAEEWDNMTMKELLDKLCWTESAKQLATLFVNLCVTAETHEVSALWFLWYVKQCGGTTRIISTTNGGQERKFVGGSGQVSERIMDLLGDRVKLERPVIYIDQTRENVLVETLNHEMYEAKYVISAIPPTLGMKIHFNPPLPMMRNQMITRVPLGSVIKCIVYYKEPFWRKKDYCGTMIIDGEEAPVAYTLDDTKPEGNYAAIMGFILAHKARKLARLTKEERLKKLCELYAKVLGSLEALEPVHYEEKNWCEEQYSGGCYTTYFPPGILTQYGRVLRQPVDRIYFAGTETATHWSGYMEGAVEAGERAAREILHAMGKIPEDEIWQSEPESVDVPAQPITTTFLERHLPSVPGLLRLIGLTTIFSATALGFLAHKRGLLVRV
How it was run: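 Purified recombinant human MAO-B in reaction buffer containing 0.25% v/v reduced Triton X-100. MMTP assay read at 420 nm in quartz cuvettes under aerobic conditions at 25 °C. MMTP was varied from 0.07 to 2.00 mM and inhibitor from 3 to 40 µM. Apparent kcat (v0/[E]) was plotted against substrate and fitted to competitive, uncompetitive and noncompetitive models to give Ki.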

[2] = target: T1, Amine oxidase [flavin-containing] B; assay: Inhibition of recombinant human MAOB expressed in baculovirus infected BTI insect cell microsomes at 10 uM using MMTP as substrate preincubated for 5 mins followed by substrate addition by spectrophotometric analysis
How it was run: (§1)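 Insect-cell microsomes carrying recombinant human enzyme (25 µg per assay) in 0.1 M potassium phosphate. Incubated with inhibitor at 10 µM final (DMSO 3.3% v/v final) for 5 min at 37 °C. Started with MMTP at 0.15 mM. Absorbance increase followed at 420 nm at 37 °C, with v0 from ε 25000 M-1 cm-1. Activity given as a ratio to a DMSO-only control (100%).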

[3] = target: T2, Amine oxidase [flavin-containing] A (Homo sapiens, UniProt P21397); assay: Inhibition of recombinant human MAOA expressed in baculovirus infected BTI insect cell microsomes at 10 uM using MMTP as substrate preincubated for 5 mins followed by substrate addition by spectrophotometric analysis; how it was run: as §1
T2 sequence (P21397 whole entry): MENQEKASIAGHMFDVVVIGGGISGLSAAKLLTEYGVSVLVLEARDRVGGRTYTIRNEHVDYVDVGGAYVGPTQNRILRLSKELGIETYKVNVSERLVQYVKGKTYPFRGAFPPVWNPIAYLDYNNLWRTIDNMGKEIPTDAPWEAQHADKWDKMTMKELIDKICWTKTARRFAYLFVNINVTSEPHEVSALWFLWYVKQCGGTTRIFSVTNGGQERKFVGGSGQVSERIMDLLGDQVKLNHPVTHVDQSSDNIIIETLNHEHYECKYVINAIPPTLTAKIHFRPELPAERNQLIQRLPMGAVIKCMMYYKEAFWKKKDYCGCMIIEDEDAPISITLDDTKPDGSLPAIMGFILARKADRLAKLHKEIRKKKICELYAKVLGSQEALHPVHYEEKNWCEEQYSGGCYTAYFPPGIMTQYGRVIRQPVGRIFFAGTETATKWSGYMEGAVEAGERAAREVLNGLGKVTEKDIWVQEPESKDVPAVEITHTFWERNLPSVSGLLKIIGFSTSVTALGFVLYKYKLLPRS

[4] = target: T1, Amine oxidase [flavin-containing] B; assay: Inhibition of recombinant human MAOB expressed in baculovirus infected BTI insect cell microsomes using MMTP as substrate preincubated for 5 mins followed by substrate addition by spectrophotometric analysis
How it was run: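 MAO-B in insect-cell microsomes, 25 µg in 0.1 M potassium phosphate with 3.3% v/v DMSO final. Preincubated with inhibitor for 5 min at 37 °C, then MMTP added at 0.15 mM. Absorbance read at 420 nm at 37 °C. Remaining activity relative to the DMSO control was fitted against log10[I] to a dose-response curve for IC50. Mean ± SEM of two experiments.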

[5] = target: T1, Amine oxidase [flavin-containing] B; assay: Time-dependent inhibition of recombinant human MAOB expressed in baculovirus infected BTI insect cell microsomes at IC50 using MMTP as substrate preincubated for 5 mins followed by substrate addition measured after 5 to 60 mins by spectrophotometric analysis
How it was run: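 Microsomal human MAO-B was preincubated with inhibitor at 0.55 µM final for 5, 15, 30 or 60 min. Residual activity was then measured in the MMTP assay (420 nm, 37 °C). Rates expressed as apparent kcat (min-1); SEM from two replicates.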

| Structure (SMILES) | Ki [1] [nM] | inhibition at 10 µM [2] [%] | inhibition at 10 µM [3] [%] | IC50 [4] [nM] | TDI [5] |
| --- | --- | --- | --- | --- | --- |
| O=C(/C=C/c1cccc2c1OCO2)c1cccc(OC(F)(F)F)c1 | 2360 | 88 | 0 | 1510 |  |
| O=C(/C=C/c1cccc2c1OCO2)c1cccc(C(F)(F)F)c1 | 780 | 96 | 16 | 550 | Not Active |
| COc1cccc(/C=C/C(=O)c2cccc(OC(F)(F)F)c2)c1OC |  | 41 | 0 |  |  |
| COc1cccc(/C=C/C(=O)c2ccccc2C(F)(F)F)c1OC |  | 27 | 0 |  |  |
| CSc1ccc(C(=O)/C=C/c2cccc3c2OCO3)cc1 | 550 | 86 | 0 | 950 |  |
| COc1cccc(/C=C/C(=O)c2cccc(C(F)(F)F)c2)c1OC |  | 63 | 0 | 4490 |  |
| COc1cccc(/C=C/C(=O)c2ccc(SC)cc2)c1OC |  | 36 | 0 |  |  |
| CS(=O)(=O)c1ccc(C(=O)/C=C/c2cccc3c2OCO3)cc1 | 720 | 93 | 0 | 1000 |  |
| O=C(/C=C/c1cccc2c1OCO2)c1ccccc1C(F)(F)F |  | 7 |  |  |  |
| COc1cccc(/C=C/C(=O)c2ccc(S(C)(=O)=O)cc2)c1OC | 1150 | 90 | 0 | 1970 |  |
